According to ChEMBL document CHEMBL1255440, “An antimicrobial peptide that targets DNA repair intermediates in vitro inhibits Salmonella growth within murine macrophages” (Antimicrob Agents Chemother, 2010):
Activity calls are given as the source filed them. The calls are words filed in the database; no cut-off is given here.

System: Salmonella typhimurium
Test: Antibacterial activity against 1 MOI Salmonella enterica subsp. enterica serovar Typhimurium infected in mouse J774A1 cells assessed as reduction in bacterial growth at 2.5 times MIC
Assay type: functional, organism-based
Settings: J774.A1
How it was run: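 J774A.1 cells or thioglycolate-elicited BALB/c peritoneal macrophages seeded at 200,000/well, overnight 37°C 5% CO2; infected with GFP strain SDT1416, 1 h invasion, washed, 1 h in DMEM with 15 μg/ml gentamicin. Then fresh DMEM plus 15 μg/ml gentamicin with or without peptide (DMSO vehicle) for 24 h at 37°C; macrophages lysed with 1% Triton X-100, plated on LB agar for CFU.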

SMILES: N=C(N)NCCC[C@H](NC(=O)[C@H](CS)NC(=O)[C@H](Cc1ccc(O)cc1)NC(=O)[C@H](Cc1c[nH]c2ccccc12)NC(=O)[C@H](CCCNC(=N)N)NC(=O)[C@@H](N)Cc1c[nH]c2ccccc12)C(=O)O
- Activity: Active
